Where “and” joins values, the source holds several entries; their conditions need not be identical. Equal entries are not always repeated. Calls of active or inactive are those of the source. The rule behind the calls is not given here.
Tests used:
[1] = target: T1, 5-demethoxyubiquinone hydroxylase, mitochondrial (Homo sapiens) (UniProt Q99807); assay: Inhibition of COQ7 in human HeLa cells assessed as DMQ10 level per well at 10 uM after 2 days by HPLC analysis relative to control; format: cell-based; set-up: scale not given: the % may be the effect or the level left
T1 sequence (whole entry): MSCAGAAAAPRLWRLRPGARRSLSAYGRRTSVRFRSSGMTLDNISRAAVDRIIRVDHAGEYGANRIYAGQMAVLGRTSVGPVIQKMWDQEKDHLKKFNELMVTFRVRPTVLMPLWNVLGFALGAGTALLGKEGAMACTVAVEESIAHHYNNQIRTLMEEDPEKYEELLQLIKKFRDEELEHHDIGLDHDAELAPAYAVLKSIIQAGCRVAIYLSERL
Procedure, shortened: (§1)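 HeLa cells cultured overnight, then exposed 48 hr to compound (single 30 µM screen, 10 µM, or graded doses); 0.5-1.0% DMSO controls. Quinones extracted with ethanol/n-hexane after K3Fe(CN)6 oxidation and UQ9 internal standard, then resolved by C18 HPLC with UV at 275 nm. DMQ10 and UQ10 reported as ng/well and DMQ10 as % of total quinone; mean of duplicates.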

[2] = target: T1, 5-demethoxyubiquinone hydroxylase, mitochondrial (Homo sapiens); assay: Inhibition of COQ7 in human HeLa cells assessed as DMQ10 level per well at 10 uM after 2 days by HPLC analysis; format: cell-based; procedure, shortened: as §1
[3] = target: T1, 5-demethoxyubiquinone hydroxylase, mitochondrial (Homo sapiens); assay: Inhibition of COQ7 in human HeLa cells assessed as UQ10 level per well at 10 uM after 2 days by HPLC analysis; format: cell-based; procedure, shortened: as §1
[4] = (§2) Cytotoxicity against human WI38 cells assessed as growth inhibition after 4 days by cell-titer-Glo assay; format: cell-based, WI-38; conditions: WI-38 cells
Procedure, shortened: (§3)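 WI-38 normal fibroblasts grown in DMEM + 10% FBS at 37 °C, 5% CO2. Pre-cultured 24 hr, then exposed to compound at 0-30 µM for 4 days. Viability read by CellTiter-Glo 2.0; GI50 by linear interpolation of concentration-response curves, mean of triplicates.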

PANC-1 = assay: Growth inhibition of human PANC1 cells after 3 days by cell-titer-Glo assay; format: functional; conditions: PANC-1, 72 h
Procedure, shortened: (§4)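 Cells pre-cultured 24 hr, then exposed to a range of compound concentrations for a further 3 days. Viable cells counted by CellTiter-Glo 2.0 luminescence; GI50 obtained by linear interpolation of concentration-response curves, mean of triplicates. Medium: DMEM + 10% FBS for HeLa and PANC-1, EMEM for C3A, F-12K for PC-3; 37 °C, 5% CO2.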

C3A [5] = assay: Antiproliferative activity against human C3A cells at 10 uM assessed as increase in cell death incubated for 24 hrs and measured after 3 days
PC-3 = assay: Cytotoxicity against human PC3 cells assessed as growth inhibition after 3 days by cell-titer-Glo assay; format: functional; conditions: PC-3, 72 h; procedure, shortened: as §4
C3A [6] = assay: Growth inhibition of human C3A cells assessed as growth inhibition after 3 days by cell-titer-Glo assay; format: functional; conditions: 72 h; procedure, shortened: as §4
[7] = target: T1, 5-demethoxyubiquinone hydroxylase, mitochondrial (Homo sapiens); assay: Inhibition of COQ7 in human PANC1 cells assessed as DMQ10 accumulation at 10 uM after 24 hrs by HPLC analysis relative to control; format: cell-based; set-up: scale not given: the % may be the effect or the level left; conditions: PANC-1
Procedure, shortened: (§5)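 Cells (2 or 4 x 10^5/well) cultured overnight, then exposed 24 hr to compound at 10 µM; DMSO controls. Cells suspended in PBS with 5% K3Fe(CN)6, 0.12 µg UQ9 added as internal standard, quinones extracted in ethanol/n-hexane (2:5). Reverse-phase C18 HPLC, isocratic diisopropyl ether/methanol (1:9), 30 °C, UV 275 nm; DMQ10 at 10.2 min. DMQ10 reported as ng/well and % of total quinone; duplicate wells.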

C3A [8] = assay: Growth inhibition of human C3A cells after 3 days in presence of 10 mM 2-DG by cell-titer-Glo assay; format: functional; conditions: 72 h
Procedure, shortened: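 C3A cells in EMEM + 10% FBS with 10 mM 2-deoxyglucose in the medium to block glycolysis. Pre-cultured 24 hr, then exposed to graded compound concentrations for 3 further days. Viable cells quantified by CellTiter-Glo 2.0; GI50 by linear interpolation, mean of triplicates.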

WI-38 = assay: as §2; format: cell-based; conditions: wi-38, 96 h, 96 h; procedure, shortened: as §3
HeLa = assay: Growth inhibition of human HeLa cells assessed as growth inhibition after 3 days by cell-titer-Glo assay; format: functional; conditions: 72 h; procedure, shortened: as §4
[9] = target: T1, 5-demethoxyubiquinone hydroxylase, mitochondrial (Homo sapiens); assay: Inhibition of COQ7 in human C3A cells assessed as DMQ10 level per well at 10 uM after 1 day by HPLC analysis (reference value: 7.4 ng); format: cell-based; procedure, shortened: as §5
[10] = target: T1, 5-demethoxyubiquinone hydroxylase, mitochondrial (Homo sapiens); assay: Inhibition of COQ7 in human HeLa cells assessed as DMQ10 level per well at 10 uM after 1 day by HPLC analysis (reference value: 6.8 ng); format: cell-based; procedure, shortened: as §5
[11] = target: T1, 5-demethoxyubiquinone hydroxylase, mitochondrial (Homo sapiens); assay: Inhibition of COQ7 in human PC3 cells assessed as DMQ10 accumulation at 10 uM after 24 hrs by HPLC analysis relative to control; format: cell-based; set-up: scale not given: the % may be the effect or the level left; conditions: PC-3; procedure, shortened: as §5
[12] = target: T1, 5-demethoxyubiquinone hydroxylase, mitochondrial (Homo sapiens); assay: Inhibition of COQ7 in human HeLa cells assessed as DMQ10 accumulation at 30 uM after 2 days by HPLC analysis relative to control; format: cell-based; set-up: scale not given: the % may be the effect or the level left; procedure, shortened: as §1
[13] = target: T1, 5-demethoxyubiquinone hydroxylase, mitochondrial (Homo sapiens); assay: Inhibition of COQ7 in human HeLa cells assessed as DMQ10 accumulation at 10 uM after 2 days by HPLC analysis relative to control; format: cell-based; set-up: scale not given: the % may be the effect or the level left; procedure, shortened: as §1
[14] = target: T1, 5-demethoxyubiquinone hydroxylase, mitochondrial (Homo sapiens); assay: Inhibition of COQ7 in human PANC1 cells assessed as DMQ10 accumulation at 10 uM after 1 day by HPLC analysis relative to control; format: cell-based; set-up: scale not given: the % may be the effect or the level left; conditions: PANC-1; procedure, shortened: as §5
[15] = target: T1, 5-demethoxyubiquinone hydroxylase, mitochondrial (Homo sapiens); assay: Inhibition of COQ7 in human HeLa cells assessed as DMQ10 accumulation at 20 uM after 2 days by HPLC analysis; format: cell-based; procedure, shortened: as §1
[16] = target: T1, 5-demethoxyubiquinone hydroxylase, mitochondrial (Homo sapiens); assay: Inhibition of COQ7 in human C3A cells assessed as DMQ10 accumulation at 10 uM after 1 day by HPLC analysis relative to control; format: cell-based; set-up: scale not given: the % may be the effect or the level left; procedure, shortened: as §5
[17] = target: T1, 5-demethoxyubiquinone hydroxylase, mitochondrial (Homo sapiens); assay: Inhibition of COQ7 in human PC3 cells assessed as DMQ10 accumulation at 10 uM after 1 day by HPLC analysis relative to control; format: cell-based; set-up: scale not given: the % may be the effect or the level left; conditions: PC-3; procedure, shortened: as §5
[18] = target: T1, 5-demethoxyubiquinone hydroxylase, mitochondrial (Homo sapiens); assay: Inhibition of COQ7 in human BxPC3 cells assessed as DMQ10 accumulation at 10 uM after 1 day by HPLC analysis relative to control; format: cell-based; set-up: scale not given: the % may be the effect or the level left; conditions: BXPC-3; procedure, shortened: as §5
[19] = target: T1, 5-demethoxyubiquinone hydroxylase, mitochondrial (Homo sapiens); assay: Inhibition of COQ7 in human HeLa cells assessed as DMQ10 accumulation at 10 uM after 1 day by HPLC analysis relative to control; format: cell-based; set-up: scale not given: the % may be the effect or the level left; procedure, shortened: as §5
[20] = target: T1, 5-demethoxyubiquinone hydroxylase, mitochondrial (Homo sapiens); assay: Inhibition of COQ7 in human HeLa cells assessed as DMQ10 accumulation at 5 uM after 2 days by HPLC analysis; format: cell-based; procedure, shortened: as §1

SMILES | Activity [1] [%] | Activity [2] [ng] | Activity [3] [ng] | GI50 at 96 h [4] [µM] | also measured
Oc1cc(CC2CCCCC2)nn1-c1ccccn1 | 42.9 | 6.6 | 8.8 | 17.5 | –
COc1ccc(-n2nc(-c3ccccc3)cc2O)nc1 | 0 | 0 | 6.7 | 25.4 | –
Oc1cc(-c2ccccc2)nn1-c1ccc(F)cn1 | 10.8 | 1.8 | 14.8 | 28.9 | –
Oc1cc(CCc2ccccc2)nn1-c1ccccn1 | 51.4 | 9.3 | 8.8 | 9.6 | –
Oc1cc(C2CCCCC2)nn1-c1ccccn1 | 20.7 | 5.5 | 5.9 | 9.1 | –
Oc1cc(-c2ccccc2)nn1-c1ncccc1Cl | 0 | 0 | 20.7 | > 30 | –
Oc1cc(-c2ccccc2)nn1-c1ccc(Cl)cn1 | 52 | 13.2 | 12.2 | 19 | GI50 (PANC-1): > 12 µM; Activity (C3A [5]): inactive; GI50 (PC-3): > 12 µM; GI50 (C3A [6]): 9 µM; Activity [7]: 11.4%; GI50 (C3A [8]): 6.1 µM; GI50 (WI-38): 19 µM; GI50 (HeLa): > 12 µM; Activity [9]: 7.8 ng; Activity [10]: 7.9 ng; Activity [11]: 27.6%
Oc1cc(C2CCC2)nn1-c1ccccn1 | 0 | 0 | 24.4 | 25 | –
Oc1cc(-c2ccccc2)nn1-c1ccccn1 | 7.1 | 1.3 | 17.1 | 20.8 | Activity [12]: > 30%; Activity [13]: 19.3%
Oc1cc(-c2ccccc2)nn1-c1ccc(C(F)(F)F)cn1 | 49.5 | 9.2 | 9.4 | 9.4 | –
Oc1cc(-c2ccccc2)nn1-c1cc(Cl)ccn1 | 0 | 0 | 22.7 | > 30 | –
Oc1cc(-c2ccccc2)nn1-c1ccccc1 | 0 | 0 | 28.5 | > 30 | –
Clc1cc(-c2ccccc2)nn1-c1ccccn1 | 0 | 0 | 35.7 | > 30 | –
Cc1ccc(-n2nc(-c3ccccc3)cc2O)nc1 | 32.2 | 7.3 | 15.4 | – | GI50 (PANC-1): > 12 µM; Activity (C3A [5]): inactive; GI50 (PC-3): > 12 µM; GI50 (C3A [6]): 18.5 µM; Activity [7]: 8.7%; GI50 (C3A [8]): 20.2 µM; GI50 (WI-38): 26.3 µM and > 12 µM; GI50 (HeLa): > 12 µM; Activity [11]: 14%
Oc1c(I)cc(Cl)c2cccnc12 | – | – | – | – | Activity [14]: < 5%; Activity [15]: inactive; Activity [16]: > 20%; Activity [17]: < 5%; Activity [18]: < 5%; Activity [19]: > 20%; Activity [20]: Active
Nc1ccc(-n2nc(-c3ccccc3)cc2O)nc1 | 10 | 2.6 | 23.4 | > 30 | –
Oc1cc(-c2ccccc2)nn1-c1cccnc1 | 0 | 0 | 23.7 | > 30 | –
Oc1cc(-c2ccccc2)nn1-c1ccncc1 | 0 | 0 | 33.7 | > 30 | –
Oc1cc(C2CCCC2)nn1-c1ccccn1 | 32.4 | 5.8 | 12.1 | 12.7 | –
CS(=O)(=O)c1ccc(-n2nc(-c3ccccc3)cc2O)nc1 | 11 | 2.2 | 17.8 | > 30 | –

From ChEMBL document CHEMBL4613220, “Identification of small molecule inhibitors of human COQ7” (Bioorg Med Chem, 2020)
